M1 ag – agonists of M1 muscarinic receptor. CHO-M1 cells, Fluo-4 calcium fluorescence, agonist mode; active compounds read high. B-score at 10 µM. 3% of 64,000 active. AID 626;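 active means fluorescence rise, raw or as B-score row- and column-corrected plate score, outside the 99.7% band of its plate's samples, either direction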
D1 mod – allosteric modulators of human D1 dopamine receptor. HEK293 D1, CRE-luciferase, dopamine EC30 potentiation; actives deviate in either direction. B-score at 10 µM. 5.9% of 58,000 active. AID 641;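 active means luminescence count or its row- and column-corrected plate score outside the 99.7% band of the plate's sample wells, on either side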
SF-1 act – activates the human nuclear receptor SF-1; 1.9% of 65,000 active; CHO-K1 Gal4-SF-1 LBD luciferase reporter; % increase over DMSO SF-1-specific signal; activation, % at 10 µM; AID 522;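 active means activation above the mean activation of all tested compounds plus 3 SD, cut at about 50% in these data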
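Test system: CHO-K1 cells co-transfected with Gal4 DBD–human SF-1 LBD, 5xGal4 luciferase reporter. Quantity: 4,000 cells per well. Compound: 10 µM only. Incubation: compound added 1 h post-seeding, 20 h exposure at 37 °C, 5% CO2. Detection: SteadyLite luciferase luminescence. Replication: one test per compound.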
M1 antag – blocks the rat M1 muscarinic receptor response to acetylcholine | P08482 | CHO-M1 cells, Fluo-4 calcium, ACh EC80 antagonist mode; active compounds read low | B-score at 10 µM | 3.4% of 64,000 active;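 active means calcium fluorescence response, raw or row-and-column corrected B-score, differing from the plate sample mean either way at a set confidence level, mostly lower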
HePTP inhibitor – human HePTP phosphatase inhibition. 0.64% of 110,000 active. inhibition, % at 20 µM. recombinant HePTP phosphatase activity, OD absorbance; in the data active means inhibition above about 50%
Target sequence (P35236 whole entry, looked up): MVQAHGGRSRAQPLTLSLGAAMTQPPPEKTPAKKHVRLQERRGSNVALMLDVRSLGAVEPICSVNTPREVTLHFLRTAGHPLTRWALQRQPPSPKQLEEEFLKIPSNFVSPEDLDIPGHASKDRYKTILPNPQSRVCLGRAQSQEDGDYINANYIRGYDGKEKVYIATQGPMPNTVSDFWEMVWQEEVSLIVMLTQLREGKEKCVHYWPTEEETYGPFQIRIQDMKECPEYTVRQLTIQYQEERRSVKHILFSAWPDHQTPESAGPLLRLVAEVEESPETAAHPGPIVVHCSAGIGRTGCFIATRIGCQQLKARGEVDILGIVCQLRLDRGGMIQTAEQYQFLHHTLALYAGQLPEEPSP
RORA act – activates the human nuclear receptor RORA; P35398; AID 560; activation, % at 10 µM; CHO-K1 Gal4-RORA LBD luciferase reporter, luminescence; percent increase over mock-subtracted basal signal; 1.5% of 65,000 active;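 active means activation above the mean of all tested compounds plus 3 SD, cut at about 49% in these data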
Hits are given with their value. Hits are enriched below; roughly 8.2% of the tested compounds scored in any of these assays.

How did OC(COc1ccc2ccccc2c1Cl)CN1CCOCC1 (stereo not given) do in these assays?
M1 ag: inactive; D1 mod: inactive; SF-1 act: 54.5; M1 antag: inactive; HePTP inhibitor: inactive; RORA act: inactive

How did COc1cc(-c2nnc3ccc(C(F)(F)F)cn23)ccc1Oc1ccc([N+](=O)[O-])cc1 do in these assays?
HePTP inhibitor: 102

What do the screens show for `CCn1c(SCc2nc3ccccc3s2)nnc1-c1cccs1`?
M1 ag: inactive; D1 mod: inactive; SF-1 act: inactive; M1 antag: inactive; HePTP inhibitor: inactive; RORA act: inactive

Results for CCOc1ccc(N2C(=O)CSC23C(=O)Nc2ccccc23)cc1 (stereo not given) ?
HePTP inhibitor: inactive

How did CCC1CCCCN1C(=O)CSc1nnc(-c2ccco2)o1 (stereo not given) do in these assays?
M1 ag: inactive; D1 mod: inactive; SF-1 act: 52.3; M1 antag: inactive; HePTP inhibitor: inactive; RORA act: 48.8

What do the screens show for `CC(C)c1nc(SCc2c(F)cccc2Cl)c2c(=O)n(C)c(=O)n(C)c2n1`?
M1 ag: inactive; D1 mod: -3.68; SF-1 act: inactive; M1 antag: inactive; HePTP inhibitor: inactive; RORA act: inactive

Results for COc1cccc(/C=c2\sc3nc(-c4cccs4)nn3c2=O)c1OC ?
M1 ag: inactive; D1 mod: inactive; SF-1 act: inactive; M1 antag: inactive; HePTP inhibitor: inactive; RORA act: inactive

What do the screens show for `Cc1cccc(CNC(=O)c2ccccc2N)c1`?
M1 ag: inactive; SF-1 act: inactive; M1 antag: inactive; HePTP inhibitor: inactive; RORA act: inactive

How did CCS(=O)(=O)N1CCCC(C(=O)NCCCOC(C)C)C1 (stereo not given) do in these assays?
M1 ag: inactive; D1 mod: inactive; SF-1 act: inactive; M1 antag: inactive; HePTP inhibitor: inactive; RORA act: inactive

How did COc1cc2[nH]c(=O)n(CCCCCC(=O)NCCCN3CCCC3=O)c(=O)c2cc1OC do in these assays?
M1 ag: inactive; D1 mod: inactive; SF-1 act: inactive; M1 antag: inactive; HePTP inhibitor: inactive; RORA act: inactive

How did Cc1ccc(/C(O)=C2\C(=O)C(=O)N(c3ccc(O)cc3)C2c2ccccc2)cc1 (stereo not given) do in these assays?
HePTP inhibitor: inactive

What do the screens show for `COC(=O)C1CCN(C(=O)C(C)Oc2ccc(Cl)cc2Cl)CC1` (stereo not given)?
M1 ag: inactive; D1 mod: inactive; SF-1 act: inactive; M1 antag: 1.2; HePTP inhibitor: inactive; RORA act: inactive

How did O=C(CCc1ccccc1)NC1CCSC1=O (stereo not given) do in these assays?
M1 ag: inactive; D1 mod: inactive; SF-1 act: inactive; M1 antag: inactive; HePTP inhibitor: inactive; RORA act: inactive

What do the screens show for `CCc1[nH]nc2c1C(c1ccc(Br)s1)C(C#N)=C(N)O2` (stereo not given)?
M1 ag: inactive; SF-1 act: inactive; M1 antag: 2.5; HePTP inhibitor: inactive; RORA act: inactive

What do the screens show for `CCOC(=O)C1=C(CC)Nc2ccccc2N=C1NC(=O)Nc1ccccc1OC`?
M1 ag: inactive; D1 mod: inactive; SF-1 act: inactive; M1 antag: 0.84; HePTP inhibitor: inactive; RORA act: inactive

What do the screens show for `COc1ccccc1CNc1nc2nc(C)c(C)c(=O)n2[nH]1`?
D1 mod: inactive; SF-1 act: inactive; HePTP inhibitor: inactive; RORA act: inactive

What do the screens show for `CCn1c(=O)n(CCOC)c(=O)c2c3c(sc21)CCCC3`?
M1 ag: inactive; D1 mod: 6.31; SF-1 act: inactive; M1 antag: inactive; HePTP inhibitor: inactive; RORA act: inactive

How did O=C(Nc1cccc(Br)c1)c1ccc([N+](=O)[O-])cc1 do in these assays?
HePTP inhibitor: inactive

What do the screens show for `CC(C)c1ccc(/C=C/C(=O)Nc2ccc(C(N)=O)cc2)cc1`?
HePTP inhibitor: 103.6

What do the screens show for `Nc1ccc(-n2c(N)c(C(=O)NCc3ccc4c(c3)OCO4)c3nc4ccccc4nc32)cc1`?
M1 ag: inactive; D1 mod: inactive; SF-1 act: inactive; M1 antag: inactive; HePTP inhibitor: inactive; RORA act: inactive

Results for O=C(CSc1nc2ccccc2c(=O)n1CC1CCCCC1)c1ccc(Cl)cc1 ?
HePTP inhibitor: inactive

What do the screens show for `COc1ccccc1-n1c(=O)[nH]c2c(C(N)=O)nc(-c3cccnc3)nc21`?
M1 ag: inactive; D1 mod: 18.3; SF-1 act: inactive; M1 antag: inactive; HePTP inhibitor: inactive; RORA act: inactive

How did CC(=O)N1CCc2cc(NC(=O)c3ccc(C)cc3)ccc21 do in these assays?
M1 ag: inactive; D1 mod: -2.59; SF-1 act: inactive; M1 antag: inactive; HePTP inhibitor: inactive; RORA act: inactive

What do the screens show for `COc1ccc(-c2nnc(N)s2)cc1OC`?
HePTP inhibitor: inactive

What do the screens show for `CCc1ccc(C2C(C#N)=C(N)SC(N)=C2C#N)cc1`?
M1 ag: inactive; D1 mod: inactive; SF-1 act: inactive; M1 antag: inactive; HePTP inhibitor: inactive; RORA act: inactive

Results for CC(C)(C)n1ncc2c(=O)n(CC(=O)NCc3ccc(F)cc3)cnc21 ?
M1 ag: inactive; D1 mod: inactive; SF-1 act: 91.6; M1 antag: inactive; HePTP inhibitor: inactive; RORA act: 67.1

How did COc1ccc(C)cc1S(=O)(=O)Nc1ccc(F)c(Cl)c1 do in these assays?
SF-1 act: inactive; HePTP inhibitor: inactive; RORA act: inactive

Results for Cc1cc(C)c2cc(CN(CCN3CCCC3)C(=O)Nc3ccc(F)cc3)c(=O)[nH]c2c1 ?
M1 ag: inactive; D1 mod: -3.1; SF-1 act: inactive; M1 antag: inactive; HePTP inhibitor: inactive; RORA act: inactive

How did O=c1c2c3c(sc2nc2sc(C4CC4)nn12)CCCC3 do in these assays?
M1 ag: inactive; D1 mod: inactive; SF-1 act: inactive; M1 antag: inactive; HePTP inhibitor: inactive; RORA act: 54.3

Results for O=C(COc1nncc2ccccc12)NCCC1=CCCCC1 ?
M1 ag: inactive; D1 mod: inactive; SF-1 act: inactive; M1 antag: inactive; HePTP inhibitor: inactive; RORA act: inactive

What do the screens show for `O=c1cc(CSc2nnnn2-c2ccccc2)nc2scc(-c3ccccc3)n12`?
M1 ag: inactive; D1 mod: inactive; SF-1 act: inactive; M1 antag: inactive; HePTP inhibitor: inactive; RORA act: inactive

What do the screens show for `CCCOc1ccc(-c2nnc(N)s2)cc1`?
M1 ag: inactive; D1 mod: inactive; SF-1 act: 59; M1 antag: inactive; HePTP inhibitor: inactive; RORA act: inactive

Results for O=C(Nc1ccc(-c2cn3ccsc3n2)cc1)C1COc2ccccc2O1 (stereo not given) ?
M1 ag: inactive; D1 mod: inactive; SF-1 act: 57; M1 antag: inactive; HePTP inhibitor: inactive; RORA act: inactive

What do the screens show for `COC(=O)c1ccc(Cn2nc(C)c(Br)c2C)cc1`?
M1 ag: inactive; D1 mod: -2.74; SF-1 act: inactive; M1 antag: inactive; HePTP inhibitor: inactive; RORA act: inactive

What do the screens show for `Cc1ccc(C)c(OCC(O)CN2CCCCC2C)c1` (stereo not given)?
M1 ag: inactive; D1 mod: -5.96; SF-1 act: inactive; M1 antag: inactive; HePTP inhibitor: inactive; RORA act: inactive
